Calb biofilm kill = mixture kills Candida albicans biofilm cells. 120,000 compounds, 0.02% hits. inhibition, % at 7.6 µM. C. albicans biofilm persisters + clotrimazole, fluorescence viability; primary screen in compound mixtures of four per well;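 note: compounds exposed to preformed 24 h biofilms for 48 h; 0% = untreated biofilm control and 100% = clotrimazole plus chlorhexidine kill blank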
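Probe or stimulus – Clotrimazole 50 µg/mL co-treatment · System – C. albicans biofilms · Schedule – 24 h biofilm formation, then 48 h compound exposure, 37 °C · Evaluation – percent inhibition of biofilm viability · Technique – 2-h Alamar Blue fluorescence, 535/590 nm excitation/emission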
Arbovirus inh = blocks arbovirus infection | inhibition, % at 10 µM | arbovirus infection cell-based antiviral screen | 200,000 compounds, 0.37% hits | AID 1251; in the data active = inhibition above about 30%
Calpain2 inh = blocks pig calpain II enzyme activity. purified calpain II, fluorogenic peptide substrate, 30 min. inhibition, % at 16 µM. 220,000 compounds, 0.37% hits;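 active = inhibition above about 50%, limit read from the data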
Mcl-1 Bim block = human Bim-Mcl-1 interaction inhibition; Q07820; Bead-based flow cytometry, Bim peptide-Mcl-1 binding; inhibition, % at 10 µM; 190,000 compounds, 0.1% hits; in the data active = inhibition above about 40%;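 note: 0% = no compound tracer wells and 100% = peptide blocker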
Target sequence (Q07820 whole entry, looked up): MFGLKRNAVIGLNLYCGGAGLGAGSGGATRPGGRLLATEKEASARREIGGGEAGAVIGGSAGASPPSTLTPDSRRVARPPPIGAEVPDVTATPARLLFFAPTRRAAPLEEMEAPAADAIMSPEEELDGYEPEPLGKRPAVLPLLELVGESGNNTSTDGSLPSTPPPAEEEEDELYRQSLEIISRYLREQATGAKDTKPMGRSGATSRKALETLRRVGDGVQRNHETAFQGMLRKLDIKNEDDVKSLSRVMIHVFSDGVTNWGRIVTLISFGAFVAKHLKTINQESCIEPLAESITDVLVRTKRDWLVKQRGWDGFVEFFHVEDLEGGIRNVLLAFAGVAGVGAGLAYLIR
Mcl1 Noxa PPI = Mcl-1/Noxa interaction inhibition; TR-FRET Mcl-1/Noxa peptide binding, 2 h; AID 1022; inhibition, % at 21.7 µM; 220,000 compounds, 1.5% hits; Q07820;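 active = compounds that cut the protein-peptide binding signal by more than 50% relative to plate controls in a single-dose test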;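 note: His-tagged Mcl-1 with rhodamine Noxa BH3 peptide and terbium anti-His antibody; 0% = Mcl-1 plus Noxa peptide wells and 100% = peptide-only wells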
Mcl1 Bid PPI = Mcl-1/Bid interaction inhibition; Q07820; TR-FRET Mcl-1/Bid-Dy647 peptide binding, 1536-well; inhibition, % at 21.7 µM; 220,000 compounds, 0.97% hits;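 active = compounds that cut the binding signal by more than half at the single screening dose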;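 note: His-tagged Mcl-1 with europium anti-His antibody binding Bid BH3 peptide; 0% = Mcl-1 plus peptide wells and 100% = peptide-only wells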
The depositor's hits bear a star. Compounds with a hit are over-represented: about 2.8% of the library has one in this group of screens.

Results for N=C1/C(=C/c2cccn2Cc2ccc(Cl)cc2)C(=O)N=C2SC=CN12 ?
Calb biofilm kill: 22; Arbovirus inh: -4; Calpain2 inh: -18; Mcl-1 Bim block: -1; Mcl1 Noxa PPI: 36; Mcl1 Bid PPI: 54*

How did C(=N\c1nc2ccccc2n1CCN1CCOCC1)/c1cccs1 do in these assays?
Arbovirus inh: 6; Calpain2 inh: -7; Mcl-1 Bim block: -1; Mcl1 Noxa PPI: 4; Mcl1 Bid PPI: -26

Results for CCCCn1c(N)c(C(=S)NC(=O)CC(C)(C)C)c(=O)n(C)c1=O ?
Calb biofilm kill: 19; Arbovirus inh: -21; Calpain2 inh: 11; Mcl-1 Bim block: -8; Mcl1 Noxa PPI: -70; Mcl1 Bid PPI: -80

How did COC(=O)c1ccccc1NC(=O)C1COc2ccccc2O1 (stereo not drawn) do in these assays?
Arbovirus inh: 12; Calpain2 inh: 11; Mcl-1 Bim block: -1; Mcl1 Noxa PPI: -18; Mcl1 Bid PPI: -16

Results for Cc1ccc(-c2[nH]ncc2/C=N/n2c(COc3ccccc3)nc3ccccc3c2=O)cc1 ?
Calb biofilm kill: 22; Arbovirus inh: -30; Calpain2 inh: -9; Mcl-1 Bim block: -1; Mcl1 Noxa PPI: -15; Mcl1 Bid PPI: 10

What do the screens show for `C/C(=N/N=C1/NC(=O)CC(C(=O)Nc2ccccc2)S1)c1cccs1` (stereo not drawn)?
Calb biofilm kill: 15; Arbovirus inh: 15; Calpain2 inh: -11; Mcl-1 Bim block: -6; Mcl1 Noxa PPI: 21; Mcl1 Bid PPI: -10

Results for CCC(=O)N=c1ccn(C2=Nc3ccccc3NC2=C(C#N)C#N)cc1 ?
Calb biofilm kill: 14; Calpain2 inh: -204; Mcl1 Noxa PPI: 22; Mcl1 Bid PPI: -12

Results for c1ccc(Nc2cccc3c(Nc4ccccc4)cccc23)cc1 ?
Calb biofilm kill: 9; Calpain2 inh: 7; Mcl1 Noxa PPI: 51*; Mcl1 Bid PPI: 6

How did S=c1[nH]c(-c2ccccc2)cn1/N=C/c1ccccc1Br do in these assays?
Calb biofilm kill: 4; Arbovirus inh: -10; Calpain2 inh: -20; Mcl-1 Bim block: -6; Mcl1 Noxa PPI: 28; Mcl1 Bid PPI: -34

How did CCC(c1nnnn1Cc1cccs1)N1CCN(C2CCCC2)CC1 (stereo not drawn) do in these assays?
Arbovirus inh: -7; Calpain2 inh: -7; Mcl-1 Bim block: 0; Mcl1 Noxa PPI: 31; Mcl1 Bid PPI: 54*

What do the screens show for `CCOC(=O)c1cc(-c2ccco2)nc2c1c(C)nn2CCC#N`?
Arbovirus inh: 5; Calpain2 inh: -388; Mcl-1 Bim block: -5; Mcl1 Noxa PPI: 35; Mcl1 Bid PPI: 8

What do the screens show for `CC(=O)Nc1ccc(S(=O)(=O)NC2(C(F)(F)F)C(=O)Nc3c2c(=O)[nH]c(=O)n3C)cc1` (stereo not drawn)?
Arbovirus inh: 5; Calpain2 inh: 3; Mcl-1 Bim block: -2; Mcl1 Noxa PPI: -34; Mcl1 Bid PPI: -77

How did Cc1noc(C(=O)Nc2sc3c(c2C#N)CCC3)c1Cl do in these assays?
Arbovirus inh: 32*; Calpain2 inh: 16; Mcl-1 Bim block: 0; Mcl1 Noxa PPI: 28; Mcl1 Bid PPI: -9

What do the screens show for `CCN(C(=O)CSc1nc2ccccc2c(=O)n1CCOC)C1CCS(=O)(=O)C1` (stereo not drawn)?
Calb biofilm kill: 2; Arbovirus inh: -1; Calpain2 inh: -19; Mcl-1 Bim block: -4; Mcl1 Noxa PPI: 14; Mcl1 Bid PPI: -2

How did CCn1c(SCC(=O)n2c(C)c(C)c3ccccc32)nnc1-c1ccco1 do in these assays?
Arbovirus inh: 7; Calpain2 inh: 7; Mcl-1 Bim block: -6; Mcl1 Noxa PPI: -7; Mcl1 Bid PPI: 54*

How did CCCn1c(NCc2cc(C)ccc2O)nc2ccccc21 do in these assays?
Arbovirus inh: 36*; Calpain2 inh: 25; Mcl-1 Bim block: -1; Mcl1 Noxa PPI: 13; Mcl1 Bid PPI: -90

How did CSc1cccc(NC(=O)CSc2ccc(Cl)cc2)c1 do in these assays?
Arbovirus inh: -8; Calpain2 inh: 51*; Mcl-1 Bim block: -7; Mcl1 Noxa PPI: 16; Mcl1 Bid PPI: 8

How did CC1=NN(C(=O)COc2ccc(C)c(C)c2)C(O)(c2ccccc2)C1 (stereo not drawn) do in these assays?
Calb biofilm kill: 19; Arbovirus inh: -31; Calpain2 inh: 29; Mcl-1 Bim block: -5; Mcl1 Noxa PPI: 9; Mcl1 Bid PPI: 7

What do the screens show for `CCOc1cc(/C=N/Nc2ccc(C(=O)O)cc2)ccc1OC(=O)c1ccccc1C`?
Calb biofilm kill: 6; Calpain2 inh: 82*; Mcl1 Noxa PPI: 56*; Mcl1 Bid PPI: 5

How did CCOC(=O)CSc1nn(C)c(=S)s1 do in these assays?
Arbovirus inh: 3; Calpain2 inh: -21; Mcl-1 Bim block: 1; Mcl1 Noxa PPI: -7; Mcl1 Bid PPI: 57*

How did COc1cccc2c1nc(C)c1cc(C)oc12 do in these assays?
Arbovirus inh: 1; Calpain2 inh: -88; Mcl-1 Bim block: -2; Mcl1 Noxa PPI: -43; Mcl1 Bid PPI: 99*

Results for CN(C)c1ccc(-c2nn3c(-c4ccc(Cl)cc4Cl)nnc3s2)cc1 ?
Arbovirus inh: -17; Calpain2 inh: -36; Mcl-1 Bim block: -5; Mcl1 Noxa PPI: 87*; Mcl1 Bid PPI: 93*

How did CC(=O)Oc1ccc(C(c2ccc(OC(C)=O)cc2)c2ccccn2)cc1 do in these assays?
Calb biofilm kill: 6; Arbovirus inh: -4; Calpain2 inh: 13; Mcl-1 Bim block: -2; Mcl1 Noxa PPI: 32; Mcl1 Bid PPI: 87*

How did COc1ccc(-n2nc(C(=O)NCC(=O)NCc3ccc(F)cc3)c3ccccc3c2=O)c(OC)c1 do in these assays?
Arbovirus inh: 9; Calpain2 inh: -31; Mcl-1 Bim block: 2; Mcl1 Noxa PPI: -29; Mcl1 Bid PPI: 7

How did COc1ccc(N=Cc2cc(Cc3ccccc3Cl)cc([N+](=O)[O-])c2O)cc1OC do in these assays?
Calb biofilm kill: 17; Arbovirus inh: 15; Calpain2 inh: -64; Mcl-1 Bim block: -1; Mcl1 Noxa PPI: 61*; Mcl1 Bid PPI: -1

What do the screens show for `O=C(COc1cccc(F)c1)Nc1ccc2[nH]c(=O)[nH]c2c1`?
Calb biofilm kill: 8; Arbovirus inh: -3; Calpain2 inh: -20; Mcl-1 Bim block: 2; Mcl1 Noxa PPI: -5; Mcl1 Bid PPI: -43

What do the screens show for `C/C=C(\C)CN1CCN(c2ccccc2F)CC1`?
Arbovirus inh: 9; Calpain2 inh: 0; Mcl-1 Bim block: -5; Mcl1 Noxa PPI: 25; Mcl1 Bid PPI: 53*

Results for CC#C[C@]1(O)CC[C@H]2[C@@H]3CCC4=CC(=O)CCC4=C3[C@@H](c3ccc(N(C)C)cc3)C[C@@]21C ?
Calb biofilm kill: 10; Arbovirus inh: -10; Calpain2 inh: -26; Mcl-1 Bim block: 0; Mcl1 Noxa PPI: 67*; Mcl1 Bid PPI: -24

Compound activity as filed in PubChem BioAssay.
